Hits are enriched below; roughly 2.6% of the tested compounds scored in any of these assays.
RanGTP-Imp inh – inhibitors of RanGTP-importin-beta interaction, primary screen, biochemical, FRET, CFP-Ran, YFP-importin-beta, homogeneous | cell-free CFP-Ran/YFP-importin-beta FRET ratio | AID 2216 | inhibition, % (concentration not given with the values) | 300,000 tested, 1.1% active;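 active = more than half of the replicate wells show a fall in the fluorescence ratio signal beyond about 16%, limit read from the data, passing the limit was not always enough; inconclusive = exactly half of the replicate wells pass the set limit; inactive = fewer than half of replicates pass the limit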;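 also: 0% = DMSO wells and 100% = Ran loaded with GDP instead of GTP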
Runt-CBFb FRET – inhibitors of human RUNX1 Runt domain binding to CBFb. Q01196+Q13951. Cerulean-Runt/Venus-CBFb FRET ratio 530/480, 1 h. inhibition, % at 20 µM. 220,000 tested, 0.46% active;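 active = inhibition over about 50% at 20 µM in the single-dose screen, limit read from the data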;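 also: 0% = DMSO wells and 100% = excess unlabeled CBFb competitor control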
Target sequence (Q01196 whole entry, looked up, the tested form may be a part): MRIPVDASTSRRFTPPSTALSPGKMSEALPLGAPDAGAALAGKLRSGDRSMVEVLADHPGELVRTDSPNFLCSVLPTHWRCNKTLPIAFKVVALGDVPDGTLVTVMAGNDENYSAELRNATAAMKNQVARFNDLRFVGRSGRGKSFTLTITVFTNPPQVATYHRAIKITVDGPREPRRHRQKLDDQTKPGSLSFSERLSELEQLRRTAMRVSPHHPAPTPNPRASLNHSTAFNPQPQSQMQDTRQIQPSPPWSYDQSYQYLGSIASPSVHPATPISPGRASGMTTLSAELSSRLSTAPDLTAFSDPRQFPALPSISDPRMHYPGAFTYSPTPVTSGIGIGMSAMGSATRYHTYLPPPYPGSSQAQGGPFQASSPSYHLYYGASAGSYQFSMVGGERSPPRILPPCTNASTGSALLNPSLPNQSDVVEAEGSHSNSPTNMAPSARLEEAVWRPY
Target sequence (Q13951 whole entry, looked up, the tested form may be a part): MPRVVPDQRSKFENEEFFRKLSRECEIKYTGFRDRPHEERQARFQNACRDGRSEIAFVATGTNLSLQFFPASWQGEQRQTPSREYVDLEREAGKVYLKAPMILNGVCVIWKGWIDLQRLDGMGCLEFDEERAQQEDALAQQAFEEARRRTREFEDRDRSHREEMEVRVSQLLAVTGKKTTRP
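Reagent – Venus-CBFb binding partner, 100 nM · Assay system – Cerulean-tagged RUNX1 Runt domain (FRET donor) fusion protein · Input – 100 nM per protein · Incubation – two 1 h room-temperature incubations shielded from light · Measured by – FRET fluorescence · Medium – Tris buffer pH 7.5 with salts and BSA · Benchmarks – unlabeled CBFb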
Runt-SMMHC FRET – inhibitors of human RUNX1 Runt domain binding to CBFb-SMMHC; Q01196+Q13951; Cerulean-Runt/Venus-CBFb-SMMHC FRET ratio 530/480, 1 h; inhibition, % at 20 µM; 220,000 tested, 0.74% active;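 active = mean inhibition across duplicate retests at 20 µM reaching about 50%, limit read from the data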;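 also: 0% = DMSO wells and 100% = wells with excess untagged CBFb-SMMHC; inhibitors lower the FRET ratio by blocking Runt binding to CBFb-SMMHC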
IMP-1 inhibitor – inhibitors of Pseudomonas aeruginosa IMP-1 metallo-beta-lactamase | purified IMP-1, nitrocefin hydrolysis, epi-absorbance fluorescence | inhibition, % at 5.6 µM | 290,000 tested, 0.45% active | AID 1556;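 active = inhibition above the mean plus 3 SD of all compounds in the same screening run, cut at about 4.5% in these data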;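 also: 0% = IMP-1 with DMSO and 100% = DMSO wells lacking enzyme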
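Assay system: purified IMP-1; Quantity: IMP-1 0.2 nM before substrate addition; Medium: HEPES buffer pH 7.1 with ZnSO4 and Brij 35; Incubation: 15 min enzyme–compound preincubation, then 25 min nitrocefin reaction, 25 °C; Signal: fluorescence quenching readout, ex 480/em 530 nm; Controls: DMSO with and without IMP-1; Repeats: singlicate testing.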
VIM-2 inh – inhibitors of Pseudomonas aeruginosa VIM-2 metallo-beta-lactamase | purified VIM-2, nitrocefin hydrolysis, epi-absorbance fluorescence | inhibition, % at 5.6 µM | 290,000 tested, 0.89% active;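 active = inhibition above the mean of all tested compounds plus 3 SD, cutoff set per screening run, cut at about 7.5% in these data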;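 also: red hydrolysis product quenches plate fluorescence so inhibitors raise well fluorescence; 0% = enzyme with DMSO and 100% = DMSO without enzyme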
* marks the source's active call; other numbers are inactive results; ? = inconclusive; · = not tested or not shown.

SMILES	RanGTP-Imp inh	Runt-CBFb FRET	Runt-SMMHC FRET	IMP-1 inhibitor	VIM-2 inh
CC(C)c1cc(CNC(=O)C2CCC(=O)N(CCc3ccc(Cl)cc3)C2)on1 (stereo not drawn)	1.4	·	·	-0.7	-0.7
CCn1ccnc1CNCc1ccc(OCC(O)CN(C)Cc2ccccc2)cc1 (stereo not drawn)	0.9	1.6	0.1	-2.2	7.7
CCC(CC)C(=O)Nc1nnc(S(=O)(=O)Nc2ccccc2C)s1	0.0	·	·	-3.9	-1.4
CCOc1ccc(CCNC(=O)Cn2nc(C)c3c(C)n(-c4ccccc4)nc3c2=O)cc1OCC	1.0	·	·	-0.7	-1.1
Cc1ccccc1NC(=O)CN1C(=O)S/C(=C\c2ccc(-c3cc(C(=O)O)ccc3C)o2)C1=O	-106.5	11.1	18.1	-2.8	-2.6
COc1ccc(C(=O)N/C(=C\c2cn(S(=O)(=O)N(C)C)c3ccccc23)C(=O)NCCN2CCOCC2)cc1	3.6	·	·	-1.1	-4.3
CCOc1ccc(/C(O)=C2/C(=O)C(=O)N(c3nc(C)c(C)s3)C2c2ccco2)cc1 (stereo not drawn)	2.0	14.0	5.6	5.5*	2.2
O=C(NCc1cccnc1)C1c2ccccc2C(=O)N1Cc1ccco1 (stereo not drawn)	-0.8	4.3	2.9	4.6*	-0.3
CN(C)c1ccc(/C=C/c2ccncc2)cc1	·	-31.5	-84.9	6.3*	6.9
CCCn1nc(NC(=O)C(C)(C)C)c2cc3cc(OC)ccc3nc21	67.3*	·	·	-1.0	-1.9
Cc1c2c(n3c(nc4ccccc43)c1C#N)N(CCN(C)C)CC2	-2.1	19.0	90.8*	-3.8	11.3*
Cc1ccc(NC(=O)Cn2nnc(C(=O)Nc3ccc(F)c(Cl)c3)c2N)cc1	5.6	·	·	0.7	-0.4
COc1cc(CNCc2ccccn2)ccc1OCc1ccc(Cl)cc1	4.7	-0.5	-1.0	-1.6	6.6
O=C1/C(=C/c2ccncc2)SC(=S)N1Cc1ccccc1	2.6	3.3	-9.2	6.2*	0.8
CSc1nc(N)c2c3c(sc2n1)CN(C)CC3	?	·	·	0.4	7.3
Cn1c2ccccc2c2nnc(SCC(=O)NC3CCCC3)nc21	0.3	·	·	-2.2	9.2*
Cc1ccc(-c2c(CC(=O)O)c(C)nc3sc4c(c23)CCCC4)cc1	-1.3	·	·	-5.0	-3.7
O=C(c1ccc(CS(=O)c2ccccc2Cl)o1)N1CCN(c2ccccn2)CC1 (stereo not drawn)	-0.9	·	·	-2.7	-2.4
CCOc1ccc(CSc2nc(C)cc(COC)c2C#N)cc1OCC	-0.2	·	·	-1.2	0.5
O=C1CCc2cc(S(=O)(=O)NC(Cc3ccccc3)C(=O)N3CCN(c4ccccn4)CC3)ccc2N1 (stereo not drawn)	-0.3	0.0	3.6	0.0	-5.1
Cc1ccc(NC(N)=S)cc1	3.8	-2.5	-3.9	-1.3	0.6
CCn1c(=O)cc(N2CCN(C(=O)c3ccco3)CC2)[nH]c1=O	10.0	-0.2	2.8	-2.0	-1.8
S=c1nc[nH]c2c1sc1nc(-c3ccccc3)c3c(c12)CCCC3	-2.7	-2.8	-3.6	15.8*	0.9
CCOC(=O)C(CC)Sc1nnc2c3cc(C)ccc3n(C)c2n1 (stereo not drawn)	4.3	-5.1	-2.8	-0.5	9.4*
COc1ccc2c(=O)c(C(=O)O)c(-c3ccc4c(c3)OCO4)n(C)c2c1	0.5	-1.8	-0.1	-1.0	2.6
SMILES	RanGTP-Imp inh	Runt-CBFb FRET	Runt-SMMHC FRET	IMP-1 inhibitor	VIM-2 inh
Cc1ccc(-c2nc3ccccc3n3c(C)nnc23)cc1	·	-1.8	3.4	-4.1	1.1
Cn1c(OCc2cccnc2)nc2c1c(=O)n(Cc1ccc(F)cc1)c(=O)n2C	0.9	1.5	-1.8	-1.8	1.1
CCOc1ccc(-c2noc(CCC(=O)NC3CCCCC3)n2)cc1OC	0.9	·	·	-2.1	-2.3
Cc1cccc(N(C)S(=O)(=O)c2csc(C(N)=O)c2)c1	0.2	·	·	-0.9	-0.4
Cc1cccn2c(=O)c3cc(C(=O)NCC4CCCO4)c(=N)n(CCN4CCOCC4)c3nc12 (stereo not drawn)	106.4*	125.2*	79.2*	-3.4	3.1
CC(=O)c1ccc(NC(=O)Nc2cccc3ccccc23)cc1	·	·	·	-1.5	-1.1
CC(C)(C)c1cc2nc3c(c(=O)n2[nH]1)CN(Cc1ccccc1)C3=O	-3.4	26.6	10.1	-3.9	-2.6
CCCn1c(C)nc2c(c1=O)c1nc3ccccc3nc1n2CCC1=CCCCC1	1.4	21.5	64.3*	-1.7	8.3*
COc1ccc(CC(=O)N2CCN(c3ccccc3OC)CC2)cc1OC	0.7	·	·	-4.8	0.2
CN1CCc2c(sc(NC(=O)c3ccc(S(=O)(=O)N4CCCCCC4)cc3)c2C(N)=O)C1	57.6*	·	·	0.1	-0.1
COCCCn1c(=N)c(C(=O)NCC2CCCO2)cc2c(=O)n3ccccc3nc21 (stereo not drawn)	172.4*	12.5	65.3*	-2.3	0.9
COc1ccc(S(=O)(=O)NCC2CCCN(Cc3cn(C)nc3C)C2)cc1 (stereo not drawn)	3.5	·	·	1.0	2.9
COc1ccc2c(C=Nc3c(C)n(C)n(-c4ccccc4)c3=O)c(O)n(Cc3ccco3)c(=O)c2c1	20.4*	-9.9	-139.6	-1.1	2.8
CCC(=O)Nc1nn(C)c2nc3c(C)cccc3cc12	22.5*	17.7	86.5	-3.1	-1.4
O=C1C(Cl)=C(N2CCOCC2)C(=O)N1c1cccc(Cl)c1	-0.6	45.1	39.4	-5.9	-4.3
Cc1cc(C(=O)CN2C(=O)c3ccccc3S2(=O)=O)c(C)n1CC1CCCO1 (stereo not drawn)	7.0	-13.3	-1.6	9.4*	5.9
COC(=O)CCNC(=O)c1ccc2nc(Cc3ccc(OC)c(OC)c3)oc2c1	?	·	·	-1.9	-0.8
Cn1c2c(c(=O)c3ccccc31)CCCC2	-0.5	·	·	-2.8	1.4
O=c1c(O)c(-c2cccs2)oc2ccccc12	93.4*	19.3	78.7*	-1.6	-1.2
O=S(=O)(Cc1ccccc1)N1CCN(c2ccccc2)CC1	58.8*	·	-3.9	-2.5	-1.9
O=C1CCCC2=C1C(c1ccc(Br)cc1)c1c([nH]c(=S)[nH]c1=O)N2 (stereo not drawn)	2.5	46.2	68.1*	1.1	-2.8
O=C(c1ccc([N+](=O)[O-])cc1)c1cc2ccc(O)cc2oc1=O	2.2	·	·	-4.4	-4.1
Cc1ccc(CNC(=O)c2ccc(Cl)c(S(N)(=O)=O)c2)n1C	-0.7	·	·	-2.4	-4.1
O=C1NC(=S)N/C1=C/c1ccc2ccccc2c1	25.8*	·	·	-3.0	-1.2
Cc1ccc2occ(/C=N/NC(=O)c3ccncc3)c(=O)c2c1	-1.8	·	·	6.4*	-4.0
CCCn1c(=NC(C)=O)c(C#N)cc2c(=O)n3cccc(C)c3nc21	·	·	·	-3.7	5.4
N#C/C(=C/c1ccc(F)cc1)c1nnc(NC(=O)c2ccccc2)s1	-5.1	2.0	81.1*	-2.9	-0.2
CCn1nnc2cc(C(=O)Nc3cc(OC)cc(OC)c3)ccc21	0.2	·	·	·	·

Bioassay records deposited in PubChem BioAssay by several laboratories.
